High-throughput results as filed in PubChem BioAssay.
SR-BI DiI inh – inhibitors of SR-BI mediated HDL lipid uptake, primary screen, ldlA[mSR-BI] cells, fluorescence, single point; ldlA[mSR-BI] CHO cells, DiI-HDL uptake fluorescence, 3 h; inhibition, % at 12.5 µM; actives 0.96% (n = 320,000); AID 488896, 2010;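 active = mean replicate inhibition of at least 70% and a set share of replicates each scoring 70 or more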;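 note: 0% = median of neutral control wells and 100% = median of positive control wells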
SMARCA2 activ – SMARCA2 (BRM) function activators, primary screen, cell-based, luminescence, high throughput | MG213 cells, MMTV-luciferase reporter, dexamethasone, overnight | activation, % at 9.1 µM | actives 1% (n = 370,000); in the data active = activation above about 7.8%;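 note: 0% = vehicle wells and 100% = reference activator wells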
Yeast superoxide – reduction of superoxide in aged yeast, primary screen, HTS; S. cerevisiae aged cells, superoxide DHE fluorescence; active compounds read low; superoxide response (% of plate mean), % at 10 µM; actives 0.18% (n = 330,000);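 active = superoxide response under a set limit, about three screen SD below normal, cut at about 65% in these data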;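 note: yeast aged for seven days with compound at 30 °C before DHE staining; 100% = average MFI of all compound-treated wells on the plate with controls excluded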
AHR activator – AHR activators, primary screen, cell-based, luminescence, luciferase reporter, human; AHR-responsive luciferase reporter cells; activation, % at 5 µM; actives 2.5% (n = 320,000); AID 2796, 2010; in the data active = activation above about 47%;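 note: 0% = vehicle wells and 100% = reference agonist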
SR-BI uptake up – activators of SR-BI mediated DiI-HDL uptake, primary screen, ldlA[mSR-BI] CHO cells, DiI fluorescence; 3 h; 100 = double the neutral-control signal; activation, % at 12.5 µM; actives 0.096% (n = 320,000);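 active = mean replicate activation of at least 60% and every replicate at or above 60%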;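 note: 0% = median plate neutral-control signal and 100% = twice that signal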
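System: CHO ldlA[mSR-BI] cells / Medium: HEPES-buffered (25 mM, pH 7.4) F12 plus 0.5% BSA / Probe or stimulus: labelled HDL, 10 µg/mL / Doses: single compound concentration, delivered by pin transfer / Schedule: 3 h, 37 °C / Measured by: DiI fluorescence, bottom read / Measure: cell-associated DiI fluorescence as measure of HDL uptake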
Hep lipid drop – inhibitors of hepatocyte lipid droplet formation, primary screen, imaging, high-throughput imaging, BODIPY stain. actives 0.4% (n = 240,000). AML12 mouse hepatocytes, oleate lipid droplets. inhibition, % at 6.5 µM;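 active = lipid droplet intensity inhibited by at least 50%, with more than 500 cells counted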
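material = mouse AML12 hepatocyte cell line, fixed after treatment | also added = 100 µM oleic acid challenge | doses = compound at 6.5 µM only | schedule = overnight exposure | technique = Image-based BODIPY and DAPI two-channel analysis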
An asterisk follows results filed as active; . = no result shown. In the library only some 4.3% were active in any assay of this set; here they are far more common.

SMILES	SR-BI DiI inh	SMARCA2 activ	Yeast superoxide	AHR activator	SR-BI uptake up	Hep lipid drop
Cc1ccc(/C=N/Nc2cccc3cccnc23)c(O)c1	54	3	98	60*	-54	.
CC(C)(C)CC(=O)Nc1nnc(-c2cccs2)s1	2	-2	101	50*	-2	-1
Cc1ccc2cccc(OC(=O)c3cccnc3Oc3ccccc3)c2n1	.	-2	.	.	.	.
COc1ccc(Nc2ncnc3c2cnn3-c2ccccc2)cc1OC	21	3	105	-11	-21	22
Cc1ccc(S(=O)(=O)N2CCCC2C(=O)N2CCc3ccccc3C2)cc1 (configuration not stated)	.	6	.	.	.	.
Cc1ccc(C(=O)N/N=C\c2ccccc2[N+](=O)[O-])cn1	13	7	.	.	-13	-17
O=C(COc1cccc(Cl)c1)Nc1nc(-c2ccc(S(=O)(=O)N3CCOCC3)cc2)cs1	88*	-2	.	.	-88	-10
CCn1c2c(n(C(C)=O)c1=O)C[C@@H](c1ccccc1)[C@@H](C)[C@@H](C(=O)N1CCCC1)C2	.	0	.	.	.	.
Cc1[nH]nc2c1C(c1ccc3c(c1)OCO3)N(Cc1ccccc1)C2=O (configuration not stated)	.	-1	.	.	.	.
O=C(Nc1cc2c(cc1C(=O)O)OCCCO2)c1ccc(C(F)(F)F)cc1	-13	2	162	73*	13	1
CC(=O)c1cc(-c2ccccc2)n(CC(=O)NCc2ccc(F)cc2)c1C	.	-6	.	.	.	.
CCc1ccc(NC(=O)c2cccnc2)cc1	-2	3	101	54*	2	0
CCCCN1C(=O)C2(NNc3ccccc3O2)c2ccccc21 (configuration not stated)	22	0	95	69*	-22	0
CN(C)S(=O)(=O)c1cccc(NC(=O)c2c[nH]c3ccccc23)c1	16	0	119	49*	-16	6
O=C(NC(C(=O)N/N=C/c1ccccn1)c1n[nH]c(=O)c2ccccc12)c1ccccc1 (configuration not stated)	.	7.9*	105	6	.	15
Cc1ccc(NC(=O)C2CCCN(c3ncccn3)C2)c(C)c1 (configuration not stated)	1	2	94	-1	-1	0
Cc1nc(Nc2c(Cl)cccc2Cl)sc1C(=O)Nc1ccccc1	3	-1	94	6	-3	42
Nc1c(-c2ccccn2)cnn1-c1nc(-c2ccc(F)cc2)cs1	66	0	98	63*	-66	.
CN1c2ccccc2Sc2cc(N)ccc21	46	-2	78	62*	-46	5
FC(F)(F)c1nc2ccccc2c2nc3ccccc3n12	-8	3	138	50*	8	6
Cn1c2ccccc2c2ccc3c(c21)C(=O)C=CC3=O	20	2	.	.	-20	.
COc1ccc(OC)c(S(=O)(=O)NCC2CCN(C(=O)C(=O)c3cc4ccccc4o3)CC2)c1	.	-1	.	.	.	.
COc1cccc(NC(=O)c2ccc3c(c2)N(C)CCS3)c1	91*	4	92	20	-91	-3
c1ccc(-c2noc(-c3cccnc3)n2)cc1	-12	7.9*	123	59*	12	23
CCOc1ccc(C2C(C#N)=C(N)N3C(=C2C#N)Sc2ccccc23)cc1 (configuration not stated)	11	.	105	11	-11	.
CSc1ccccc1NC(=O)c1cc(C)on1	-13	0	114	4	13	15
COC(=O)[C@]12C[C@H](CC(=O)NCC34CC5CC(CC(C5)C3)C4)C(=O)N(Cc3cccc4ccccc34)C1=C[C@H](C(C)C)O[C@@H]2C1CC1	.	-3	.	.	.	.
